Results on 14 compounds are retold here after ChEMBL document CHEMBL2429797, “2,5,6-trisubstituted imidazo[2,1-b][1,3,4]thiadiazoles: search for antihyperlipidemic agents” (Eur J Med Chem, 2013).

In data set [1] the test system is Rattus norvegicus. As to the kind of experiment: Ratio of total cholesterol level in serum to HDL level in serum in Triton-X-100-induced hyperlipidemia Wistar albino rat model at 250 mg/kg, po qd for 7 days. Format: functional. The essentials: (§1)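 Triton-X-100 hyperlipidemic male Wistar rats, n = 6 per group, dosed orally for 7 days in 5% CMC. Serum lipids were measured and risk ratios calculated per NCEP (2002): total cholesterol:HDL (atherogenic index) and LDL:HDL.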

Data set [2] relates to Rattus norvegicus. As to the kind of experiment: Antihyperlipidemic activity in Triton-X-100-induced hyperlipidemia Wistar albino rat model assessed as increase of HDL level in serum at 250 mg/kg, po qd for 7 days. The class given is functional. Summed up:
(§2)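 Male Wistar albino rats (200–250 g), fasted 18 h, then given a single i.p. injection of Triton-X-100 (100 mg/kg) in saline. Starting 72 h later, dosed orally once daily for 7 days with suspension in 5% CMC; six per group. Retro-orbital blood taken under ether; serum separated at 2500 × g, 15 min, 4 °C, and lipids assayed. Mean ± SEM, n = 6.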

Data set [3] concerns Rattus norvegicus. As to the kind of experiment: Antihyperlipidemic activity in Triton-X-100-induced hyperlipidemia Wistar albino rat model assessed as reduction of LDL level in serum at 250 mg/kg, po qd for 7 days. Format: functional. Summed up: as §2
The test system of data set [4] is Rattus norvegicus. As to the kind of experiment: Antihyperlipidemic activity in Triton-X-100-induced hyperlipidemia Wistar albino rat model assessed as reduction of VLDL level in serum at 250 mg/kg, po qd for 7 days. The class given is functional. Summed up:
as §2

Data set [5] relates to Rattus norvegicus. As to the kind of experiment: Antihyperlipidemic activity in Triton-X-100-induced hyperlipidemia Wistar albino rat model assessed as reduction of total cholesterol level in serum at 250 mg/kg, po qd for 7 days. Format: functional. Summed up: as §2
The test system of data set [6] is Rattus norvegicus. As to the kind of experiment: Ratio of LDL level in serum to HDL level in serum in Triton-X-100-induced hyperlipidemia Wistar albino rat model at 250 mg/kg, po qd for 7 days. The class given is functional. The essentials:
as §1

Data set [7] relates to Rattus norvegicus. As to the kind of experiment: Antihyperlipidemic activity in Triton-X-100-induced hyperlipidemia Wistar albino rat model assessed as reduction of triglyceride level in serum at 250 mg/kg, po qd for 7 days. The class given is functional. Summed up: as §2
The test system of data set [8] is Rattus norvegicus. As to the kind of experiment: Hepatotoxicity in Triton-X-100-induced hyperlipidemia Wistar albino rat model assessed as SGOT level in serum at 250 mg/kg, po qd for 7 days. The class given is toxicity, organism-based. Set-up: dose 250 mg/kg, route oral. The following applies: in vivo, 168 h. Summed up: (§3)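 Serum from Triton-X-100 hyperlipidemic male Wistar rats, dosed orally daily for 7 days in 5% CMC. Blood taken retro-orbitally under ether. Assays: alanine transferase and aspartate transferase reported in IU, alkaline phosphatase in KA units. Normal ranges are given alongside.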

The test system of data set [9] is Rattus norvegicus. As to the kind of experiment: Hepatotoxicity in Triton-X-100-induced hyperlipidemia Wistar albino rat model assessed as SGPT level in serum at 250 mg/kg, po qd for 7 days. The class given is toxicity, organism-based. Set-up: dose 250 mg/kg, route oral. The following applies: in vivo, 168 h. The essentials: as §3
The subject of data set [10] is Rattus norvegicus. As to the kind of experiment: Protective activity against Triton-X-100-induced hepatotoxicity in Wistar albino rat assessed as mild cytoplasmic fatty infiltration and mild granular degeneration in liver at 250 mg/kg, po qd for 7 days. Format: functional, organism-based. Set-up: dose 250 mg/kg.
The test system of data set [11] is Rattus norvegicus. As to the kind of experiment: Hepatotoxicity in Triton-X-100-induced hyperlipidemia Wistar albino rat model assessed as alkaline phosphatase level in serum at 250 mg/kg, po qd for 7 days. Set-up: dose 250 mg/kg, route oral. As to conditions: in vivo, 168 h. The class given is toxicity, organism-based. The essentials: as §3
The subject of data set [12] is Rattus norvegicus. As to the kind of experiment: Protective activity against Triton-X-100-induced hepatotoxicity in Wistar albino rat assessed as mild cytoplasmic fatty infiltration and mild to moderate granular degeneration in liver at 250 mg/kg, po qd for 7 days. Format: functional, organism-based. Set-up: dose 250 mg/kg.

Activity calls are given as the source filed them. No cut-off for these calls is given here.

With `COc1ccc(/N=C/c2c(-c3ccc(Cl)cc3)nc3sc(-c4ccc5c(c4)OCO5)nn23)cc1`, the values for the Ratio in the data set with Rattus norvegicus [1] and in the data set with Rattus norvegicus [6] were 3.44 and 1.9, respectively. Further, the Activity came to 31.34 mg/dL with Rattus norvegicus [2]; 59.85 mg/dL with Rattus norvegicus [3]; 16.86 mg/dL in the data set with Rattus norvegicus [4]; 107.83 mg/dL in the data set with Rattus norvegicus [5]; 83.56 mg/dL with Rattus norvegicus [7].

As to `Brc1ccc(/N=C/c2c(-c3ccccc3)nc3sc(-c4ccc5c(c4)OCO5)nn23)cc1`, the Ratio in the data set on Rattus norvegicus [1] is 4.55; in the data set on Rattus norvegicus [6], 2.57. Also, the Activity was determined as 24.78 mg/dL in the data set with Rattus norvegicus [2]; 63.74 mg/dL in the data set with Rattus norvegicus [3]; 19.86 mg/dL in the data set on Rattus norvegicus [4]; 112.78 mg/dL with Rattus norvegicus [5]; 86.89 mg/dL in the data set on Rattus norvegicus [7].

`O=C(N/N=C/c1c(-c2ccc(Cl)cc2)nc2sc(-c3ccc4c(c3)OCO4)nn12)c1ccccc1`: the Ratio in the data set on Rattus norvegicus [1] came out at 3.6; with Rattus norvegicus [6] it was 1.97. The Activity worked out at 29.93 mg/dL in the data set on Rattus norvegicus [2]; 59.12 mg/dL in the data set on Rattus norvegicus [3]; 16.34 mg/dL with Rattus norvegicus [4]; 107.87 mg/dL with Rattus norvegicus [5]; 80.67 mg/dL in the data set with Rattus norvegicus [7].

On to `Cc1ccc(/N=C/c2c(-c3ccc(Cl)cc3)nc3sc(-c4ccc5c(c4)OCO5)nn23)cc1`, for which the Ratio came out at 3.89 in the data set with Rattus norvegicus [1] and 2.36 in the data set on Rattus norvegicus [6]. Besides, the Activity was 29.12 mg/dL with Rattus norvegicus [2]; 68.84 mg/dL with Rattus norvegicus [3]; 18.35 mg/dL with Rattus norvegicus [4]; 113.28 mg/dL with Rattus norvegicus [5]; 85.67 mg/dL in the data set with Rattus norvegicus [7].

For `Fc1ccc(/N=C/c2c(-c3ccc(Cl)cc3)nc3sc(-c4ccc5c(c4)OCO5)nn23)cc1Cl`, the Activity was found to be 56.5 IU in the data set on Rattus norvegicus [8]; 33.57 mg/dL with Rattus norvegicus [2]; 54.95 mg/dL with Rattus norvegicus [3]; 27.8 IU with Rattus norvegicus [9]; 15.43 mg/dL in the data set with Rattus norvegicus [4]; 99.89 mg/dL in the data set on Rattus norvegicus [5]. The Activity in the data set on Rattus norvegicus [7] was found to be 80.45 mg/dL; in the data set on Rattus norvegicus [11] it was 27.3 KA. Also, the Ratio was 2.97 in the data set on Rattus norvegicus [1] and 1.63 in the data set with Rattus norvegicus [6]. Also, the result in the data set on Rattus norvegicus [10] was Active.

As to `O=C(O)c1ccc(/N=C/c2c(-c3ccc(Cl)cc3)nc3sc(-c4ccc5c(c4)OCO5)nn23)cc1`, the Activity in the data set on Rattus norvegicus [8] stood at 48.3 IU; in the data set on Rattus norvegicus [2], 34.78 mg/dL; in the data set with Rattus norvegicus [3], 49.94 mg/dL; in the data set with Rattus norvegicus [9], 26.8 IU; in the data set on Rattus norvegicus [4], 15.85 mg/dL; with Rattus norvegicus [5], 96.12 mg/dL. Further, the Activity in the data set with Rattus norvegicus [7] turned out to be 76.89 mg/dL; in the data set on Rattus norvegicus [11], 29.5 KA. The Ratio in the data set with Rattus norvegicus [1] is 2.76; in the data set on Rattus norvegicus [6], 1.43. For the same compound, the outcome in the data set on Rattus norvegicus [10] was Active.

On to `C(=N\c1ccccc1)/c1c(-c2ccccc2)nc2sc(-c3ccc4c(c3)OCO4)nn12`, for which the Ratio amounted to 4.7 with Rattus norvegicus [1] and 2.62 in the data set on Rattus norvegicus [6]. In addition, the Activity came out at 25.12 mg/dL with Rattus norvegicus [2]; 65.85 mg/dL in the data set with Rattus norvegicus [3]; 21.54 mg/dL with Rattus norvegicus [4]; 118.23 mg/dL with Rattus norvegicus [5]; 89.12 mg/dL in the data set on Rattus norvegicus [7].

For `CC(C)OC(=O)C(C)(C)Oc1ccc(C(=O)c2ccc(Cl)cc2)cc1` [FENOFIBRATE], the Activity in the data set on Rattus norvegicus [8] amounted to 49.45 IU; in the data set on Rattus norvegicus [2], 35.21 mg/dL; in the data set with Rattus norvegicus [3], 51.68 mg/dL; in the data set with Rattus norvegicus [9], 26.43 IU; in the data set with Rattus norvegicus [4], 13.67 mg/dL; with Rattus norvegicus [5] it was 102.24 mg/dL. Also, the Activity is 71.23 mg/dL with Rattus norvegicus [7] and 28.33 KA in the data set with Rattus norvegicus [11]. Moreover, the Ratio was found to be 2.9 with Rattus norvegicus [1] and 1.46 in the data set on Rattus norvegicus [6].

In the case of `NS(=O)(=O)c1ccc(/N=C/c2c(-c3ccc(Cl)cc3)nc3sc(-c4ccc5c(c4)OCO5)nn23)cc1`, the Activity in the data set on Rattus norvegicus [8] came to 51.7 IU; in the data set on Rattus norvegicus [2], 33.78 mg/dL; with Rattus norvegicus [3], 52.23 mg/dL; in the data set with Rattus norvegicus [9], 28.6 IU; with Rattus norvegicus [4] it was 14.73 mg/dL; in the data set with Rattus norvegicus [5], 101.56 mg/dL. Moreover, the values for the Activity with Rattus norvegicus [7] and with Rattus norvegicus [11] were 79.54 mg/dL and 29.3 KA, respectively. The values for the Ratio in the data set with Rattus norvegicus [1] and with Rattus norvegicus [6] were 3 and 1.54, respectively. Besides, in the data set with Rattus norvegicus [10], the result was Active.

Turning to `COc1ccc(/N=C/c2c(-c3ccccc3)nc3sc(-c4ccc5c(c4)OCO5)nn23)cc1`, the Ratio in the data set with Rattus norvegicus [1] is listed as 3.95; in the data set with Rattus norvegicus [6] it was 2.24. Also, the Activity was found to be 28.83 mg/dL in the data set with Rattus norvegicus [2]; 64.73 mg/dL in the data set with Rattus norvegicus [3]; 18.46 mg/dL with Rattus norvegicus [4]; 113.98 mg/dL in the data set on Rattus norvegicus [5]; 84.98 mg/dL in the data set with Rattus norvegicus [7].

As to `O=[N+]([O-])c1ccc(/N=C/c2c(-c3ccc(Cl)cc3)nc3sc(-c4ccc5c(c4)OCO5)nn23)cc1`, the Activity with Rattus norvegicus [8] stood at 49.9 IU; in the data set on Rattus norvegicus [2], 31.54 mg/dL; in the data set on Rattus norvegicus [3], 58.24 mg/dL; in the data set on Rattus norvegicus [9] it was 28.3 IU; in the data set on Rattus norvegicus [4], 18.13 mg/dL; with Rattus norvegicus [5], 105.56 mg/dL. Besides, the Activity in the data set on Rattus norvegicus [7] was determined as 82.56 mg/dL; in the data set with Rattus norvegicus [11] it was 28.8 KA. Moreover, the Ratio in the data set with Rattus norvegicus [1] worked out at 3.34; in the data set with Rattus norvegicus [6], 1.84.

For the compound `Cc1ccc(/N=C/c2c(-c3ccccc3)nc3sc(-c4ccc5c(c4)OCO5)nn23)cc1`, the values for the Ratio with Rattus norvegicus [1] and with Rattus norvegicus [6] were 4.89 and 2.84, respectively. Moreover, the Activity came to 23.34 mg/dL with Rattus norvegicus [2]; 66.32 mg/dL in the data set with Rattus norvegicus [3]; 22.83 mg/dL in the data set with Rattus norvegicus [4]; 114.36 mg/dL in the data set with Rattus norvegicus [5]; 88.43 mg/dL in the data set with Rattus norvegicus [7].

For the compound `Cc1cccc(/N=C/c2c(-c3ccc(Cl)cc3)nc3sc(-c4ccc5c(c4)OCO5)nn23)c1`, the Ratio came out at 4.04 in the data set on Rattus norvegicus [1] and 2.23 in the data set with Rattus norvegicus [6]. In addition, the Activity in the data set on Rattus norvegicus [2] was found to be 28.12 mg/dL; in the data set on Rattus norvegicus [3], 62.83 mg/dL; in the data set on Rattus norvegicus [4], 19.93 mg/dL; in the data set on Rattus norvegicus [5] it was 113.72 mg/dL; in the data set with Rattus norvegicus [7], 86.23 mg/dL.

With `Clc1ccc(-c2nc3sc(-c4ccc5c(c4)OCO5)nn3c2/C=N/c2ccc(Br)cc2)cc1`, the Activity in the data set with Rattus norvegicus [8] was 58.8 IU; in the data set with Rattus norvegicus [2], 32.85 mg/dL; with Rattus norvegicus [3], 53.82 mg/dL; with Rattus norvegicus [9], 29.3 IU; in the data set on Rattus norvegicus [4] it was 16.85 mg/dL; in the data set on Rattus norvegicus [5], 103.54 mg/dL. Moreover, the Activity came to 83.43 mg/dL with Rattus norvegicus [7] and 26.6 KA in the data set on Rattus norvegicus [11]. Further, the Ratio was found to be 3.15 in the data set on Rattus norvegicus [1] and 1.63 in the data set on Rattus norvegicus [6]. Moreover, in the data set with Rattus norvegicus [12], the result was Active.
